# Legend:
# [1] = Distribution coefficient, log D between 1-octonol and aqueous phosphate buffer at pH 7.4; format: physicochemical; conditions: 1-octanol/aqueous phosphate buffer
# Summary of the method: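 logD measured as distribution between 1-octanol and aqueous phosphate buffer, pH 7.4.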
# Mus musculus = species: Mus musculus; assay: fCmax in mouse during 12 days study; format: ADME, organism-based; conditions: in vivo, 288 h
# [2] = Permeability from apical to basolateral side in human Caco2 cells at 10 uM; format: ADME, cell-based; conditions: Caco-2
# Summary of the method: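 In vitro Caco-2 monolayer, compound at 10 µM. Apparent permeability (Papp) measured apical to basolateral; efflux ratio also determined.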
# [3] = Stability in pH 1 to 8 buffer; format: physicochemical
# [4] = Stability in pH 10 buffer assessed as loss of trifluoro-oxadiazole group; format: physicochemical
# [5] = Degradation half life in pH 10 buffer assessed as loss of trifluoro-oxadiazole group by measuring piperazine level at 25 degC; format: physicochemical
# [6] = Plasma clearance in C57BL6 mouse at 3 mg/kg, iv or 5 mg/kg, po; format: ADME, organism-based
# Summary of the method: (§1)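 Male C57BL6 mice. IV dose 3 mg/kg as a solution in 5% DMSO:95% hydroxypropyl β-cyclodextrin. Oral dose 5 mg/kg as a 0.1% HMPC/tween suspension. Plasma sampled for pharmacokinetic parameters.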
# [7] = Volume of distribution at steady state in C57BL6 mouse at 3 mg/kg, iv or 5 mg/kg, po; format: ADME, organism-based; conditions: in vivo, read-out: Vdss; summary of the method: as §1
# [8] = Half life in C57BL6 mouse at 5 mg/kg, po; format: ADME, organism-based; parameters: dose 5 mg/kg, route oral; conditions: in vivo
# [9] = Half life in C57BL6 mouse at 3 mg/kg, iv; format: ADME, organism-based; parameters: dose 3 mg/kg, route intravenous; conditions: in vivo
# Summary of the method: (§2)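 Male C57BL6 mice given 3 mg/kg, male Han Wistar rats 2 mg/kg, beagle dogs (male and female) 2 mg/kg, IV as solution in 5% DMSO:95% hydroxypropyl β-cyclodextrin; plasma PK parameters determined.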
# [10] = Oral bioavailability in C57BL6 mouse at 5 mg/kg; format: ADME, organism-based; conditions: in vivo; summary of the method: as §1
# [11] = Plasma clearance in Han Wistar rat at 2 mg/kg, iv or 5 mg/kg, po; format: ADME, organism-based
# Summary of the method: (§3)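 Male Han Wistar rats. IV dose 2 mg/kg in 5% DMSO:95% hydroxypropyl β-cyclodextrin. Oral dose 5 mg/kg as a 0.1% HMPC/tween suspension. Plasma pharmacokinetic parameters derived.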
# [12] = Volume of distribution at steady state in Han Wistar rat at 2 mg/kg, iv or 5 mg/kg, po; format: ADME, organism-based; conditions: in vivo, read-out: Vdss; summary of the method: as §3
# [13] = Half life in Han Wistar rat at 5 mg/kg, po; format: ADME, organism-based; parameters: dose 5 mg/kg, route oral; conditions: in vivo
# [14] = Half life in Han Wistar rat at 2 mg/kg, iv; format: ADME, organism-based; parameters: dose 2 mg/kg, route intravenous; conditions: in vivo; summary of the method: as §2
# [15] = Oral bioavailability in Han Wistar rat at 5 mg/kg; format: ADME, organism-based; conditions: in vivo; summary of the method: as §3
# [16] = Plasma clearance in beagle dog at 2 mg/kg, iv or 3.4 mg/kg, po; format: ADME, organism-based, Canis lupus familiaris
# Summary of the method: (§4)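 Beagle dogs, male and female. IV dose 2 mg/kg in 5% DMSO:95% hydroxypropyl β-cyclodextrin. Oral dose 3.4 mg/kg as a 0.1% Pluronic F127 suspension. Plasma pharmacokinetic parameters derived.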
# [17] = Volume of distribution at steady state in beagle dog at 2 mg/kg, iv or 3.4 mg/kg, po; format: ADME, organism-based, Canis lupus familiaris; conditions: in vivo, read-out: Vdss; summary of the method: as §4
# [18] = Half life in beagle dog at 3.4 mg/kg, po; format: ADME, organism-based, Canis lupus familiaris; parameters: dose 3.4 mg/kg, route oral; conditions: in vivo
# [19] = Half life in beagle dog at 2 mg/kg, iv; format: ADME, organism-based, Canis lupus familiaris; parameters: dose 2 mg/kg, route intravenous; conditions: in vivo; summary of the method: as §2
# [20] = Oral bioavailability in beagle dog at 3.4 mg/kg; format: ADME, organism-based, Canis lupus familiaris; conditions: in vivo; summary of the method: as §4
# [21] = Intrinsic clearance in mouse hepatocytes assessed per million cells; format: ADME, cell-based, Hepatocyte; conditions: read-out: CLH
# [22] = Intrinsic clearance in dog hepatocytes assessed per million cells; format: ADME, cell-based, Canis lupus familiaris, Hepatocyte; conditions: read-out: CLH
# [23] = Intrinsic clearance in human hepatocytes assessed per million cells; format: ADME, cell-based, Hepatocyte; conditions: read-out: CLH
# [24] = Cmax in Han Wistar rat at 4.5 mg/kg, po; format: ADME, organism-based; parameters: dose 4.5 mg/kg, route oral; conditions: in vivo
# [25] = Cmax in Han Wistar rat at […], po; format: ADME, organism-based; parameters: dose 7.1 mg/kg, route oral; conditions: in vivo
# [26] = Cmax in Han Wistar rat at 12 mg/kg, po; format: ADME, organism-based; parameters: dose 12 mg/kg, route oral; conditions: in vivo
# [27] = Cmax in Han Wistar rat at 19 mg/kg, po; format: ADME, organism-based; parameters: dose 19 mg/kg, route oral; conditions: in vivo
# [28] = Cmax in Han Wistar rat at 100 mg/kg, po; format: ADME, organism-based; parameters: dose 100 mg/kg, route oral; conditions: in vivo
# [29] = Cmax in Han Wistar rat at 154 mg/kg, po; format: ADME, organism-based; parameters: dose 154 mg/kg, route oral; conditions: in vivo
# [30] = AUC (0 to 24 hrs) in Han Wistar rat at 4.5 mg/kg, po; format: ADME, organism-based; parameters: time < 24 hr, dose 4.5 mg/kg, route oral; conditions: plasma
# Summary of the method: (§5)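 Male Han Wistar rats, fed, single oral dose of suspension in 0.1% Pluronic F127; plasma AUC0-24hr in μM.h; mean of two animals.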
# [31] = AUC (0 to 24 hrs) in Han Wistar rat at […], po; format: ADME, organism-based; parameters: time < 24 hr, dose 7.1 mg/kg, route oral; conditions: plasma
# [32] = AUC (0 to 24 hrs) in Han Wistar rat at 12 mg/kg, po; format: ADME, organism-based; parameters: time < 24 hr, dose 12 mg/kg, route oral; conditions: plasma; summary of the method: as §5
# [33] = AUC (0 to 24 hrs) in Han Wistar rat at 19 mg/kg, po; format: ADME, organism-based; parameters: time < 24 hr, dose 19 mg/kg, route oral; conditions: plasma; summary of the method: as §5
# [34] = AUC (0 to 24 hrs) in Han Wistar rat at 100 mg/kg, po; format: ADME, organism-based; parameters: time < 24 hr, dose 100 mg/kg, route oral; conditions: plasma; summary of the method: as §5
# [35] = AUC (0 to 24 hrs) in Han Wistar rat at 154 mg/kg, po; format: ADME, organism-based; parameters: time < 24 hr, dose 154 mg/kg, route oral; conditions: plasma; summary of the method: as §5
# [36] = Cmax in beagle dog at 5 mg/kg, po; format: ADME, organism-based, Canis lupus familiaris; parameters: dose 5 mg/kg, route oral; conditions: in vivo
# [37] = Cmax in beagle dog at 50 mg/kg, po; format: ADME, organism-based, Canis lupus familiaris; parameters: dose 50 mg/kg, route oral; conditions: in vivo
# [38] = Cmax in beagle dog at 98 mg/kg, po; format: ADME, organism-based, Canis lupus familiaris; parameters: dose 98 mg/kg, route oral; conditions: in vivo
# [39] = AUC (0 to 24 hrs) in beagle dog at 5 mg/kg, po; format: ADME, organism-based, Canis lupus familiaris; parameters: time < 24 hr, dose 5 mg/kg, route oral; conditions: plasma
# Summary of the method: (§6)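 Beagle dogs (one male, one female), fed, single oral dose of suspension in 0.1% Pluronic F127; plasma AUC0-24hr in μM.h; mean of the two animals.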
# [40] = AUC (0 to 24 hrs) in beagle dog at 50 mg/kg, po; format: ADME, organism-based, Canis lupus familiaris; parameters: time < 24 hr, dose 50 mg/kg, route oral; conditions: plasma; summary of the method: as §6
# [41] = AUC (0 to 24 hrs) in beagle dog at 98 mg/kg, po; format: ADME, organism-based, Canis lupus familiaris; parameters: time < 24 hr, dose 98 mg/kg, route oral; conditions: plasma; summary of the method: as §6
# [42] = Cmax in C57BL6 mouse at […], po; format: ADME, organism-based; parameters: dose 5.7 mg/kg, route oral; conditions: in vivo
# [43] = Cmax in C57BL6 mouse at 11 mg/kg, po; format: ADME, organism-based; parameters: dose 11 mg/kg, route oral; conditions: in vivo
# [44] = Cmax in C57BL6 mouse at 31 mg/kg, po; format: ADME, organism-based; parameters: dose 31 mg/kg, route oral; conditions: in vivo
# [45] = Cmax in C57BL6 mouse at 57 mg/kg, po; format: ADME, organism-based; parameters: dose 57 mg/kg, route oral; conditions: in vivo
# [46] = AUC (0 to 24 hrs) in C57BL6 mouse at […], po; format: ADME, organism-based; parameters: time < 24 hr, dose 5.7 mg/kg, route oral; conditions: plasma
# [47] = AUC (0 to 24 hrs) in C57BL6 mouse at 11 mg/kg, po; format: ADME, organism-based; parameters: time < 24 hr, dose 11 mg/kg, route oral; conditions: plasma
# Summary of the method: (§7)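 Male C57BL6 mice, fed, single oral dose of suspension in 0.1% Pluronic F127; plasma sampled, AUC0-24hr in μM.h; mean of two animals.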
# [48] = AUC (0 to 24 hrs) in C57BL6 mouse at 31 mg/kg, po; format: ADME, organism-based; parameters: time < 24 hr, dose 31 mg/kg, route oral; conditions: plasma; summary of the method: as §7
# [49] = AUC (0 to 24 hrs) in C57BL6 mouse at 57 mg/kg, po; format: ADME, organism-based; parameters: time < 24 hr, dose 57 mg/kg, route oral; conditions: plasma; summary of the method: as §7
compound,measurement,setting,value
C[C@@H]1CN(c2nnc(C(F)(F)F)o2)CCN1c1ncc(OCc2ccc(CS(C)(=N)=O)cc2F)cn1 (stereo not given in full),logD,[1],2.1
C[C@@H]1CN(c2nc(C(F)(F)F)no2)CCN1c1ncc(OCc2ccc(S(C)(=O)=O)cc2F)cn1,logD,[1],3.7
C[C@@H]1CN(c2nc(C(F)(F)F)no2)CCN1c1ncc(OCc2ccc(CS(C)(=O)=O)cc2F)cn1,logD,[1],3.6
same,fCmax,Mus musculus,0.7 µM
same,Papp A→B at 10 µM,[2],10 ×10⁻⁶ cm/s
same,Stability,[3],Stable
same,Stability,[4],Unstable
same,t1/2,[5],60 h
same,clearance,[6],9.8 mL/min/kg
same,Vd,[7],5.1 L/kg
same,half-life,[8],6.9 h
same,half-life,[9],6.3 h
same,bioavailability,[10],76%
same,clearance,[11],11 mL/min/kg
same,Vd,[12],5.2 L/kg
same,half-life,[13],6.7 h
same,half-life,[14],6.1 h
same,bioavailability,[15],85%
same,clearance,[16],1.6 mL/min/kg
same,Vd,[17],3.3 L/kg
same,half-life,[18],30 h
same,half-life,[19],26 h
same,bioavailability,[20],98%
same,hepatocyte CLint,[21],7 µL/min/1e6 cells
same,hepatocyte CLint,[22],< 2 µL/min/1e6 cells
same,hepatocyte CLint,[23],< 2 µL/min/1e6 cells
same,Cmax,[24],0.8 µM
same,Cmax,[25],1.1 µM
same,Cmax,[26],3.4 µM
same,Cmax,[27],7.5 µM
same,Cmax,[28],8 µM
same,Cmax,[29],13.7 µM
same,AUC(0-t) at 24 h,[30],10 µM·h
same,AUC(0-t) at 24 h,[31],11 µM·h
same,AUC(0-t) at 24 h,[32],33 µM·h
same,AUC(0-t) at 24 h,[33],106 µM·h
same,AUC(0-t) at 24 h,[34],123 µM·h
same,AUC(0-t) at 24 h,[35],247 µM·h
same,Cmax,[36],1.5 µM
same,Cmax,[37],3.2 µM
same,Cmax,[38],5.3 µM
same,AUC(0-t) at 24 h,[39],20 µM·h
same,AUC(0-t) at 24 h,[40],42 µM·h
same,AUC(0-t) at 24 h,[41],78 µM·h
same,Cmax,[42],2.5 µM
same,Cmax,[43],3.3 µM
same,Cmax,[44],11.8 µM
same,Cmax,[45],29 µM
same,AUC(0-t) at 24 h,[46],26 µM·h
same,AUC(0-t) at 24 h,[47],35 µM·h
same,AUC(0-t) at 24 h,[48],151 µM·h
same,AUC(0-t) at 24 h,[49],456 µM·h
C[C@@H]1CN(c2nc(C(F)(F)F)no2)CCN1c1ncc(OCc2ccc(C[S+](C)[O-])cc2F)cn1 (stereo not given in full),logD,[1],3.4
C[C@@H]1CN(c2nc(C(F)(F)F)no2)CCN1c1ncc(OCc2ccc(CS(C)(=N)=O)cc2F)cn1 (stereo not given in full),logD,[1],2.8
C[C@@H]1CN(c2nc(C(F)(F)F)no2)CCN1c1ncc(OCc2ccc(N=S(C)(C)=O)cc2F)cn1,logD,[1],3.4
C[C@@H]1CN(C(=O)OC2(C(F)(F)F)COC2)CCN1c1ncc(OCc2ccc(CS(C)(=O)=O)cc2F)cn1,logD,[1],2.9
C[C@@H]1CN(C(=O)OC2(C(F)(F)F)COC2)CCN1c1ncc(OCc2ccc(OS(C)(=O)=O)cc2F)cn1,logD,[1],3.7
C[C@@H]1CN(C(=O)OC2(C(F)(F)F)COC2)CCN1c1ncc(OCc2ccc(S(C)(=O)=O)cc2F)cn1,logD,[1],3
CC(C)c1noc(N2CCN(c3ncc(OCc4ccc(CS(C)(=O)=O)cc4F)cn3)[C@H](C)C2)n1,logD,[1],3.1
CC(C)c1noc(N2CCN(c3ncc(OCc4ccc(S(C)(=O)=O)cc4F)cn3)[C@H](C)C2)n1,logD,[1],3.4
